Test results: ChEMBL document CHEMBL4813972, “A grafted peptidomimetic for EGFR heterodimerization inhibition: Implications in NSCLC models” (Eur J Med Chem, 2021)
Active and inactive are the calls of the source. The calls are words filed in the database; no cut-off is given here.

Legend:
BT-474 = assay: Antiproliferative activity against human BT-474 cells overexpressing HER2 assessed as cell growth inhibition incubated for 72 hrs by cell titer glo assay; assay type: functional, cell-based; conditions: BT-474, 72 h
MCF7 = assay: Antiproliferative activity against human MCF7 cells with silenced HER2 assessed as cell growth inhibition incubated for 72 hrs by cell titer glo assay; assay type: functional, cell-based; conditions: MCF7, 72 h
Summary of the method: (§1)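 Cells seeded at 1×10^4 per well, left overnight at 37 °C/5% CO2, then exposed to a concentration series of peptide (up to 200, down to 0.01 μM) for 72 h. 1% SDS and 1% DMSO served as controls. Cells were PBS-washed, CellTiter-Glo added and luminescence read. IC50 taken from three independent experiments per cell line.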

Calu-3 = assay: Antiproliferative activity against human Calu-3 cells overexpressing HER2 assessed as cell growth inhibition incubated for 72 hrs by cell titer glo assay; assay type: functional, cell-based; conditions: Calu-3, 72 h
A549 [1] = assay: Antiproliferative activity against human A549 cells overexpressing HER2 assessed as cell growth inhibition incubated for 72 hrs by cell titer glo assay; assay type: functional, cell-based; conditions: A549, 72 h; summary of the method: as §1
[2] = target: Receptor tyrosine-protein kinase erbB-2 (Homo sapiens) (UniProt P04626); assay: Binding affinity to HER2 ECD (unknown origin) by SPR analysis
[3] = target: Receptor tyrosine-protein kinase erbB-2 (Homo sapiens) (UniProt P04626); assay: Binding affinity to HER2 (unknown origin) assessed as reduction in heterodimerization of HER2/EGFR by competitive based SPR analysis
Summary of the method: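 Competitive SPR: EGFR with EGF immobilized on a CM5 chip. HER2 protein fixed at 200 nM was preincubated 15 min in HEPES buffer with varying peptide, then injected. Read-out was the drop in response units. Surface regenerated with glycine pH 2.2 between injections.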

[4] = target: T1, Epidermal growth factor receptor and ErbB2 (HER1 and HER2) (Homo sapiens) (UniProt P04626+P00533); assay: Inhibition of HER2/EGFR dimerization in human A549 cells incubated for 48 hrs by proximity ligation assay; assay type: cell-based; conditions: dose 0.5-1 µM
Summary of the method: (§2)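 A549 or Calu-3 cells (~1×10^4/well) on chamber slides, treated 48 h with 0.5 or 1 μM peptide. Controls: no compound, and one primary antibody omitted. Cells fixed in cold methanol, primary antibodies (EGFR, HER2, HER3) applied overnight at 4 °C, then PLA probes. Red fluorescence imaged at 40x and quantified over 3–6 fields.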

[5] = target: T2, ErbB-2/ErbB-3 heterodimer (Homo sapiens) (UniProt P04626+P21860); assay: Inhibition of HER2/HER3 dimerization in human A549 cells incubated for 48 hrs by proximity ligation assay; assay type: cell-based; conditions: dose 0.5-1 µM; summary of the method: as §2
[6] = target: T1, Epidermal growth factor receptor and ErbB2 (HER1 and HER2) (Homo sapiens); assay: Inhibition of HER2/EGFR dimerization in human Calu-3 cells incubated for 48 hrs by proximity ligation assay; assay type: cell-based; conditions: dose 0.5-1 µM; summary of the method: as §2
A549 [7] = assay: Effect on HER2 expression in human A549 cells at 1 uM incubated for 40 hrs by Western blot analysis; assay type: functional, cell-based
[8] = target: Receptor tyrosine-protein kinase erbB-2 (Homo sapiens) (UniProt P04626); assay: Inhibition of HER2 ECD in human A549 cells assessed as reduction in Akt phosphorylation at 1 uM incubated for 40 hrs by Western blot analysis; assay type: cell-based
[9] = Thermal stability of compound at 15 uM incubated at 25 to 75 degC by Circular dichroism spectrometry; assay type: physicochemical
Summary of the method: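 Peptide at 15 μM in acetonitrile. Ellipticity recorded from 25 to 75 °C in 5 °C steps.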

[10] = Thermal stability of compound at 15 uM incubated at 25 to 75 degC in presence of DTT by circular dichroism spectrometry; assay type: physicochemical
Mus musculus [11] = assay: In vivo inhibition of HER2/EGFR dimerization in human Calu-3 cells xenografted in Foxn1nu/Foxn1+ mouse at 8 mg/kg, IT(Intratumoral) administered thrice a week for 28 days and measured on day 28 by proximity ligation assay; assay type: functional, organism-based; conditions: time 28.0 day
Summary of the method: (§3)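 Tumors taken from the Calu-3 intratumoral study (8 mg/kg three times weekly, 28 days). Two tumors frozen at −80 °C, homogenized and immunoblotted for p-HER2. Others fixed, paraffin-embedded and sectioned at 5 μm. Sections underwent citrate pH 6.0 antigen retrieval, H2O2 block and BSA/NGS/Triton block, EGFR/HER2 primaries overnight at 4 °C, then PLA probes; imaged at 10X/40X.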

Mus musculus [12] = assay: In vivo inhibition of HER2 in human Calu-3 cells xenografted in Foxn1nu/Foxn1+ mouse assessed as reduction in HER2 phosphorylation at 8 mg/kg, IT(Intratumoral) administered thrice a week for 28 days and measured on day 28 by Western blot analysis; assay type: functional, organism-based; conditions: time 28.0 day; summary of the method: as §3
Mus musculus [13] = assay: In vivo inhibition of HER2/EGFR dimerization in human A549 cells harbouring KRAS mutant/wild type EGFR xenografted in Foxn1nu/Foxn1+ mouse by measuring reduction in red fluorescence at 6 mg/kg, iv administered twice a week for 5 weeks by proximity ligation assay; assay type: functional, organism-based
Summary of the method: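 Lung tumor sections from the A549-Red-FLuc i.v. metastasis mice (6 mg/kg i.v. twice weekly; sacrificed day 35). FFPE sections had citrate pH 6.0 antigen retrieval at 100 °C, peroxidase and serum blocking, primaries overnight at 4 °C, and PLA probes for EGFR:HER2 and HER2:HER3. Red fluorescence imaged at 40×.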

[14] = Toxicity in BALB/c mouse assessed as Ki-67 expression in spleenocytes at 6 mg/kg, iv administered on day 0 and 10 and spleenocytes collected on day 13 and incubated for 48 hrs by flow cytometry analysis; assay type: organism-based; conditions: in vivo, 360 h, time 15 day
Summary of the method: (§4)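 Female BALB/c mice given 6 mg/kg peptide in PBS i.v. (or PBS) on days 0 and 10, 12 mice in total. Splenocytes harvested day 13, RBC-lysed, and ≥2×10^6 cultured 48 h in RPMI/10% FBS with control media or peptide. Cells then stained for viability, CD3/CD4/CD8a and intracellular Ki67, and analyzed by flow cytometry.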

[15] = Toxicity in BALB/c mouse assessed as Ki-67 expression in CD4+ at 6 mg/kg, iv administered on day 0 and 10 and spleenocytes collected on day 13 and incubated for 48 hrs by flow cytometry analysis; assay type: organism-based; conditions: in vivo, 360 h, time 15 day; summary of the method: as §4
[16] = Toxicity in BALB/c mouse assessed as Ki-67 expression in CD8+ at 6 mg/kg, iv administered on day 0 and 10 and spleenocytes collected on day 13 and incubated for 48 hrs by flow cytometry analysis; assay type: organism-based; conditions: in vivo, 360 h, time 15 day; summary of the method: as §4
[17] = Toxicity in BALB/c mouse assessed as Ki-67 expression in CD4+CD8+ at 6 mg/kg, iv administered on day 0 and 10 and spleenocytes collected on day 13 and incubated for 48 hrs by flow cytometry analysis; assay type: organism-based; conditions: in vivo, 360 h, time 15 day; summary of the method: as §4
[18] = target: T2, ErbB-2/ErbB-3 heterodimer (Homo sapiens); assay: Inhibition of HER2/HER3 dimerization in human Calu-3 cells incubated for 48 hrs by proximity ligation assay; assay type: cell-based; summary of the method: as §2
NCI-H1975 = assay: Synergistic antiproliferative activity against human NCI-H1975 cells assessed as combination index after 72 hrs in presence of lapatinib by cell titer glo assay; assay type: functional
[19] = Toxicity in Foxn1nu/Foxn1+ mouse xenografted with human A549 cells harbouring KRAS mutant/wild type EGFR assessed as enlarged cells in lung at 6 mg/kg, iv administered twice a week for 5 weeks; conditions: in vivo, 840 h
[20] = Toxicity in Foxn1nu/Foxn1+ mouse xenografted with human A549 cells harbouring KRAS mutant/wild type EGFR assessed as eosinophilic cytoplasm in lung at 6 mg/kg, iv administered twice a week for 5 weeks; conditions: in vivo, 840 h

Chain of Receptor tyrosine-protein kinase erbB-2 (Homo sapiens) (P04626 whole entry, the tested form may be a part): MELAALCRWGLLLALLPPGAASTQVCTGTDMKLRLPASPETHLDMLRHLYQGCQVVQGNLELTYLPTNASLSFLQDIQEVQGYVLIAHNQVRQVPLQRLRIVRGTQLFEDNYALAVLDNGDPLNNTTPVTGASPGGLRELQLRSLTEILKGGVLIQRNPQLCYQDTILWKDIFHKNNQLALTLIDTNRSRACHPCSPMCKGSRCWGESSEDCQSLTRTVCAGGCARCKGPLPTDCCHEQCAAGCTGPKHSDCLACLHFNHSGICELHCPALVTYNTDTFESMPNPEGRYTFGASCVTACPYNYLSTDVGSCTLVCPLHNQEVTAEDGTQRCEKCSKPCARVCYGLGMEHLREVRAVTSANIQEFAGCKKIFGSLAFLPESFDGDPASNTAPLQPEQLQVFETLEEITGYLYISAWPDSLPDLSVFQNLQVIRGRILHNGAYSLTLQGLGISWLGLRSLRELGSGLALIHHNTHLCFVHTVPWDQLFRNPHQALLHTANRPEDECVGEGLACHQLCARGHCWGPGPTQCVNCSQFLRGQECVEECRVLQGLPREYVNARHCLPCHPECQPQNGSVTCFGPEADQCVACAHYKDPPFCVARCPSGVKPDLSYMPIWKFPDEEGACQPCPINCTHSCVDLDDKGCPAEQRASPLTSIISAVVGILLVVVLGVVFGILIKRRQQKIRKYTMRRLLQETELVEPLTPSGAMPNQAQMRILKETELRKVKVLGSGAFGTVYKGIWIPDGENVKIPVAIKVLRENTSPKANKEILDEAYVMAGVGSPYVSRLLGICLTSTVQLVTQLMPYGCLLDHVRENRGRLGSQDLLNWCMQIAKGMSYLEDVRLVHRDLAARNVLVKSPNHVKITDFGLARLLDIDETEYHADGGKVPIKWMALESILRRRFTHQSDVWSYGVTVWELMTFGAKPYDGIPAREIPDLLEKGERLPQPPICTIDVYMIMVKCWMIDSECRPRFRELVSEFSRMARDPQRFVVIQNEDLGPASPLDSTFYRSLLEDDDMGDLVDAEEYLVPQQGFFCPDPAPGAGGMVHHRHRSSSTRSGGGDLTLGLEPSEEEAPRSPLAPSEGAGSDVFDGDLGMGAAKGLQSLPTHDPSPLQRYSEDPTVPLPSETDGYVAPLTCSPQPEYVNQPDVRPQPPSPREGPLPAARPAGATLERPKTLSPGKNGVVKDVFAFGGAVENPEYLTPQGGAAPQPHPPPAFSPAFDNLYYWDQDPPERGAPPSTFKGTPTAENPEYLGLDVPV

- IC50 (BT-474): 280 nM
- IC50 (MCF7): > 20 µM
- IC50 (Calu-3): 73 nM
- IC50 (A549 [1]): 369 nM
- Activity [2]: Dose-Dependent Effect
- Activity [3]: Active
- inhibition [4]: Dose-Dependent Effect
- inhibition [5]: Dose-Dependent Effect
- inhibition [6]: Dose-Dependent Effect
- inhibition [8]: Active
- Stabilty [9]: Stable
- Stabilty [10]: Stable
- inhibition [18]: Dose-Dependent Effect
Structure (SMILES): CC[C@H](C)[C@H]1C(=O)NC(=O)[C@H](CCCNC(=N)N)NC(=O)C[C@@H](c2cccc3ccccc23)NC(=O)N[C@H]2CSSC[C@H](NC(=O)C[C@@H](c3cccc4ccccc34)NC(=O)[C@H](CCCNC(=N)N)NC(=O)[C@@H]3CCCN3C(=O)[C@@H]3CCCN13)C(=O)N[C@@H](Cc1ccccc1)C(=O)N1CCC[C@H]1C(=O)N[C@@H](CC(=O)O)C(=O)NC(=O)[C@H](CC(=O)O)NC(=O)[C@H](Cc1ccccc1)NC2=O
- Activity (A549 [7]): inactive
- inhibition (Mus musculus [11]): Active
- inhibition (Mus musculus [12]): Active
- inhibition (Mus musculus [13]): Active
- Activity [14]: Non-Toxic
- Activity [15]: Non-Toxic
- Activity [16]: Non-Toxic
- Activity [17]: Non-Toxic
- CI (NCI-H1975): 0.83
- Activity [19]: Non-Toxic
- Activity [20]: Non-Toxic
